Hits are enriched below; roughly 3.1% of the tested compounds scored in any of these assays.
FGF22 binding-1 = binders of human FGF22 protein, primary screen, FGF22 synaptogenesis inhibitor project, biophysical, thermal shift, single point | 340,000 compounds, 1.5% hits | activity (Tm shift, normalised), % at 9.99 µM | recombinant FGF22 thermal shift, SYPRO orange fluorescence; percent of sucrose octasulfate shift, DMSO zero;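 active = mean Tm shift, scaled 0 neutral to 100 positive control, at about 1.3% or above, every replicate too, limit read from the data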
Target sequence (Q9HCT0 whole entry, looked up): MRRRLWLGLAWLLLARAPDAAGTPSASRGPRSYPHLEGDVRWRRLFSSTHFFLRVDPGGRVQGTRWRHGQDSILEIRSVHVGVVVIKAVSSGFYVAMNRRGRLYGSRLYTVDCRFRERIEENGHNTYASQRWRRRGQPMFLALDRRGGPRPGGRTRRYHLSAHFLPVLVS
PGC1a acetyl inh = inhibitors of PGC1a acetylation signal, primary screen, cell-based, U2OS, AlphaScreen, inhibitor mode; AlphaScreen anti-acetyl-lysine; with virally co-expressed GCN5 acetyltransferase; 350,000 compounds, 0.17% hits; inhibition, % at 15.6 µM; AID 651687, 2012;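 active = every replicate shows inhibition of at least 40%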;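 note: 0% = neutral control wells and 100% = positive control wells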
EWS-Fli inh = EWS/Fli-driven NR0B1 reporter inhibitors, primary screen, A673 cells, NR0B1 luciferase, luminescence, MLPCN library; viability-normalised; inhibition, % at 12.6 µM; 350,000 compounds, 0.67% hits;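 active = mean inhibition of at least 50% after viability correction, with every replicate also passing that limit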;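 note: firefly luciferase signal divided by Alamar Blue viability fluorescence both relative to DMSO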
HIV Env fusion = inhibitors of HIV-1 Env-driven cell-cell fusion, primary screen, HeLa-JRFL effector, CEM21 target cells, luciferase | inhibition, % at 12.3 µM | 360,000 compounds, 1.1% hits;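 active = mean replicate inhibition score of at least 50 and every replicate individually at or above 50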;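 note: 0% = plate neutral controls and 100% = maraviroc near 300 nM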
PAX8 inh HTS = inhibitors of PAX8-driven TPO luciferase reporter, primary screen, RMG-I cells, single concentration. SteadyGlo, 24 h. inhibition, % at 12.6 µM. 360,000 compounds, 1.2% hits. AID 652154, 2013;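 active = mean replicate inhibition at least 60% with every replicate also reaching 60%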;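 note: luciferase light reporting Pax8 driven TPO promoter activity; plate controls were median of neutral control wells for no effect and mitoxantrone controls for full effect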
FN deposition inh = inhibitors of fibronectin matrix deposition, primary screen, AH1F cells, Alexa488-fibronectin fluorescence, plate reader. AH1F fibroblasts, overnight. inhibition, % at 12.6 µM. 350,000 compounds, 0.086% hits;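 active = mean inhibition across replicates of 30% or more, regardless of how many single replicates reach that level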;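 note: positive control wells lacked labelled fibronectin entirely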
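Material: AH1F fibroblasts assembling fluorescent fibronectin matrix; amount: 10000 AH1F cells/well; medium: DMEM, 2% serum; reagent: Alexa488-fibronectin, 24 nM final in well; dosing: single compound dose, delivered by pin transfer; incubation: 1 h adhesion, overnight exposure; detection: fluorescence after three HBSS washes, excitation 485 nm, emission 525 nm; measure: fibronectin deposition inhibition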
FGF22 binding-2 = binders of human FGF22 protein, dose response, FGF22 synaptogenesis inhibitor project, biophysical, thermal shift, cherry-pick retest. shares compounds with FGF22 binding-1. recombinant FGF22 thermal shift, SYPRO orange fluorescence. thermal shift activity, °C (ΔTm) at 38 µM. 1,000 compounds, 2% hits. AID 720646, 2013;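 active = fitted rise in melting shift crosses a set limit at or below the top valid dose tested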
SYPRO no-protein = compound-only thermal shift signal without protein, dose response, artefact control for FGF22 binder project, biochemical, cherry-picked samples, RT-PCR instrument | shares compounds with FGF22 binding-1 | compound-only SYPRO orange thermal shift counter-screen, no protein | AC50, µM (doses to about 38 µM) | 1,000 compounds, 2% hits;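 active = rising signal whose fitted curve reaches the 0.54 level within the top valid dose, showing a melting point, actives reach about 13 µM in these data; inactive = the rest, including activity in the opposite direction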; note: value is where the raw curve crosses a fixed level and not half-maximal
Numbers without * were called inactive; i = inactive; ? = inconclusive; . = no result given; [ ] = another dose, or the depositor's remark.

SMILES	FGF22 binding-1	PGC1a acetyl inh	EWS-Fli inh	HIV Env fusion	PAX8 inh HTS	FN deposition inh	FGF22 binding-2	SYPRO no-protein
O=S(=O)(/N=C(/Nc1nccs1)c1ccc(F)cc1)c1ccccc1	37.9*	3.8	2.7	-14.0	8.9	.	-0.062	i
O=C(N/N=C/c1c[nH]c2ccccc12)C1CC1c1ccccc1 (stereo unspecified)	1.5*	.	15.5	.	42.7	0.0	0.036	i
S=C(Nc1ccc(Cl)cc1)Nc1ccc2cn[nH]c2c1	1.9*	14.2	-14.7	-12.6	-39.6	.	0.258	i
CCC(=O)Nc1ccc2c(c1)OC[C@@H](C)N(C(=O)Cc1ccccn1)C[C@@H](C)[C@H](OC)CN(C)C2=O	-0.5	-2.2	-0.7	.	.	-1.6	.	.
C[C@@H]1CN([C@@H](C)CO)C(=O)c2cc(NS(=O)(=O)c3cn(C)cn3)ccc2O[C@@H](C)CCCCO[C@@H]1CN(C)C(=O)C1CCCCC1	0.3	0.3	-12.2	-0.6[16.7 µM]	-10.5	.	.	.
CCN(CC)S(=O)(=O)c1ccc(N/N=C(\C)c2ccc(OC)cc2O)nc1	1.4*	13.4	-8.2	-0.9	46.2	9.4	0.135	i
O=C(Oc1ccc(/C=N/Nc2ccccc2)cc1)c1ccccc1	.	6.2	.	-2.1	12.3	12.6	.	.
O=C(C1CCC1)N1CCCCN2[C@H](C1)[C@H](c1ccc(C#CC3CCCC3)cc1)[C@@H]2CO	-0.5	14.4	4.2	.	17.6	.	.	.
CC(=O)c1ccc(NC(=O)c2noc(C(C)C)c2[N+](=O)[O-])cc1	1.7*	.	-20.0	-17.4	-49.1	10.0	0.127	i
O=C(Nc1ccccc1Cl)N1[C@H](CO)[C@@H]2c3ccccc3NC[C@@H]21	1.6*	6.6	-86.8	.	-168.7	.	0.068	i
O=[N+]([O-])c1ccc2c(c1)CCO[C@@]21O[C@H](CCO)C[C@H](O)[C@H]1O	-0.4	.	-2.9	-84.3	-1.9	6.0	.	.
C[C@@H]1CCCCO[C@@H](CN(C)Cc2ccc(Cl)c(Cl)c2)[C@@H](C)CN([C@H](C)CO)C(=O)c2cc(NS(=O)(=O)c3ccccc3)ccc2O1	-0.7	12.1	-11.8	-1.7[16.7 µM]	-2.3	.	.	.
CN(C)c1ccc2c(c1)[C@H]1C[C@H](CC(=O)NCc3ccncc3)O[C@H](CO)[C@H]1O2	0.1	-0.4	-5.6	0.3[16.7 µM]	-18.0	4.8	.	.
O=C(C1CC1)N1CC2(C1)[C@H](c1ccccc1)[C@@H](CO)N2C(=O)c1cccnc1	-0.1	3.3	-2.2	.	.	-12.8	.	.
O=C(Nc1ccc(F)cc1)Nc1ccc2c(c1)[C@H]1C[C@@H](CC(=O)N3CCCCC3)O[C@@H](CO)[C@H]1O2	-0.2	-0.5	8.2	40.7[16.7 µM]	-1.2	7.4	.	.
C/C=C/c1ccc2c(c1)O[C@H](CN(C)C(=O)Nc1cc(F)ccc1F)[C@H](C)CN([C@H](C)CO)S2(=O)=O	1.2*	-2.8	13.9	42.7[16.7 µM]	.	.	0.026[42 µM]	i
COc1ccc(/C=N/Nc2ccc([N+](=O)[O-])cc2)cc1O	1.8*	-6.5	9.1	-105.4	-261.4	-0.8	.	i
CCC(=O)N1C[C@H](C)[C@@H](OC)CN(C)C(=O)c2cc(NC(=O)c3ccccc3)ccc2OC[C@@H]1C	1.1	11.8	-3.6	.	.	-4.9	.	.
CCC(C)NS(=O)(=O)c1ccc(S(=O)(=O)N2CC=C(c3ccc(F)cc3)CC2)cc1 (stereo unspecified)	13.6*	.	10.0	26.5	13.0	-2.3	0.134	i
COc1ccccc1NC(=O)c1ccc(NC(=O)c2ccc(=O)[nH]c2)cc1	1.9*	1.9	-10.0	-21.5	-3.0	0.7	0.365	i
COC(=O)c1ccc(OC)c(CSc2nnc(COc3ccccc3)o2)c1	.	.	.	-2.4	.	.	.	.
CC(C)C#Cc1ccc([C@H]2[C@H](CO)N3C(=O)CN(C(=O)C4CCCCC4)C[C@@H]23)cc1	1.6*	-3.5	-2.3	.	8.6	.	0.472	i
O=C(C[C@@H]1C=C[C@H](NC(=O)Nc2cc(F)ccc2F)[C@H](CO)O1)Nc1ccc(-c2ccccc2)cc1	1.8*	-5.0	-8.5	12.3[16.7 µM]	.	-7.4	-0.262	i
C[C@@H]1CN([C@@H](C)CO)C(=O)c2cc(NS(=O)(=O)c3ccc(Cl)cc3)ccc2O[C@@H]1CN(C)S(=O)(=O)c1ccc(F)cc1	2.9*	-19.1	4.2	-22.7[16.7 µM]	-2.1	7.6	0.183[42 µM]	i
O=C(C[C@@H]1C=C[C@H](NC(=O)c2cccc(F)c2)[C@H](CO)O1)NCc1ccccc1	20.2*	-0.6	-1.6	?	-6.1	5.9	-0.137	i
SMILES	FGF22 binding-1	PGC1a acetyl inh	EWS-Fli inh	HIV Env fusion	PAX8 inh HTS	FN deposition inh	FGF22 binding-2	SYPRO no-protein
COC(=O)c1ccc(Cc2ccc(C(=O)OC)o2)o1	.	2.6	.	-6.7	.	4.3	.	.
COc1ccc(N2C(=O)C(CC(=O)Nc3ccccc3)N(Cc3ccc4c(c3)OCO4)C2=O)cc1 (stereo unspecified)	1.4*	2.8	-2.5	.	.	.	0.043	i
O=C(NCc1ccc(Cl)cc1)c1n[nH]c([N+](=O)[O-])c1Cl	4.2*	.	-17.4	17.8	-31.1	-13.9	0.337	i
Cc1noc(C)c1NC(=O)Nc1ccc2c(c1)C(=O)N([C@@H](C)CO)C[C@@H](C)[C@@H](CN(C)C(=O)CCCN(C)C)OCCCC[C@H](C)O2	-0.7	1.0	-10.1	18.6[16.7 µM]	-2.4	.	.	.
COc1ccc([N+](=O)[O-])cc1/C=N/NC(=O)c1nonc1N	0.3	6.0	8.1	-12.7	9.7	5.1	.	.
COC(=O)C[C@@H]1C[C@@H]2c3cc(NS(C)(=O)=O)ccc3O[C@@H]2[C@H](CO)O1	0.1	-1.5	-6.0	21.6[16.7 µM]	1.7	.	.	.
Cc1cc(C)nc(Nc2nc(C(N)Cc3ccc(Cl)cc3)cs2)n1 (stereo unspecified)	0.1	3.4	-12.2	-34.0	-12.3	-7.3	.	.
COc1ccc(C(=O)NC(=S)Nc2cccc(S(=O)(=O)N3CCOCC3)c2)cc1	-0.1	.	29.3	-21.4	14.1	3.0	.	.
CCC(=O)N1CCCCN2[C@H](CO)[C@@H](c3ccc(C#Cc4ccccc4F)cc3)[C@H]2C1	1.5*	3.4	8.0	.	-9.8	.	0.044[42 µM]	i
O=C1CNC[C@@H]2[C@@H](c3ccc(C4=CCCC4)cc3)[C@H](CO)N12	.	-4.9	-3.6	.	.	-10.0	.	.
